The text below walks through data of ChEMBL document CHEMBL3826935, “Synthesis and Pharmacology of (Pyridin-2-yl)methanol Derivatives as Novel and Selective Transient Receptor Potential Vanilloid 3 Antagonists” (J Med Chem, 2016).

Data set [1] concerns the target T1, Transient receptor potential cation channel subfamily V member 3 (Homo sapiens, UniProt Q8NET8).
T1 sequence (Q8NET8 whole entry): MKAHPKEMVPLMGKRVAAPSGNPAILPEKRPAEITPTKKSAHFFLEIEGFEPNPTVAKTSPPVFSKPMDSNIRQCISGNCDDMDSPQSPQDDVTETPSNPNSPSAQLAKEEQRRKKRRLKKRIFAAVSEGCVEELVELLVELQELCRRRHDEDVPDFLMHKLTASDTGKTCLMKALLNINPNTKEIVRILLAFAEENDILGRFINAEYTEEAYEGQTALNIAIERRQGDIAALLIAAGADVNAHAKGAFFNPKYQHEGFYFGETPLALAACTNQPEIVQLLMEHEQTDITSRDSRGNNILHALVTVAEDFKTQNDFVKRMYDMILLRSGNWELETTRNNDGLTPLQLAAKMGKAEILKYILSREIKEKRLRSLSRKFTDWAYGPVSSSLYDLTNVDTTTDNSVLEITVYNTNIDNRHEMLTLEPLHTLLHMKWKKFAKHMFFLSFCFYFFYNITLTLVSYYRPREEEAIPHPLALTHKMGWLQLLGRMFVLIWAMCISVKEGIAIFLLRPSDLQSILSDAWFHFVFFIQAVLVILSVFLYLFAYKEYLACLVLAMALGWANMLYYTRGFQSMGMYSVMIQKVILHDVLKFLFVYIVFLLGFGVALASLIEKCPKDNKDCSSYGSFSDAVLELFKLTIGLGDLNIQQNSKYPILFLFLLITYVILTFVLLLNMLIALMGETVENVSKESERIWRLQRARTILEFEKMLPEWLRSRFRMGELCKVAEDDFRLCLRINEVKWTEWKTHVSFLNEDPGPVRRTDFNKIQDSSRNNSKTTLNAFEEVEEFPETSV
Briefly: (§1) Antagonist activity at human TRPV3 expressed in recombinant HEK293 cells assessed as inhibition of 2-APB induced calcium flux by FLIPR analysis. In kind it is cell-based. Put shortly:
(§2)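 HEK293 cells stably expressing human TRPV3 (I25V variant), plated the day before in DMEM + 10% FBS at 37 °C, 5% CO2. Calcium 4 dye loaded in Ca/Mg-free HEPES D-PBS pH 7.4 for 1–2 h at room temperature. Compound dilutions added with 3 min baseline, then 2-APB at 60 µM final; Ca2+ flux read 3 min on FLIPR. Kb from at least duplicates, averaged across independent runs.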

Data set [2] has as its target T2, Transient receptor potential cation channel subfamily V member 3 (Homo sapiens) (UniProt Q8NET8).
T2 sequence (whole entry): T1 sequence (Q8NET8 whole entry)
Described as §1. In kind it is cell-based. Put shortly:
as §2

The test system of data set [3] is Liver microsome. Briefly: Unbound intrinsic clearance in rat liver microsomes after 5 hrs by LC-MS/MS analysis. It counts as ADME. Put shortly: (§3)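 Microsomal stability run in an automated high-throughput plate format. Intrinsic clearance corrected for nonspecific microsomal binding using measured unbound fraction (fu,mic), reported as unbound Clint in L/h/kg.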

Data set [4] deals with Liver microsome. Briefly: Drug metabolism in rat liver microsomes assessed as alcohol group oxidation after 1 hr by HPLC analysis. In kind it is ADME. The method, boiled down:
(§4)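 Compound incubated in rat liver microsomes for 1 h at 37 °C. Metabolite distribution analysed by HPLC; metabolite structures assigned by 1H NMR.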

The nature of data set [5]: Fraction unbound in human plasma. It counts as ADME, cell-free.
Data set [6] deals with Liver microsome. As to the kind of experiment: Drug metabolism in rat liver microsomes assessed as aromatic ring oxidation after 1 hr by HPLC analysis. In kind it is ADME. Put shortly:
as §4

For data set [7], the system named is Liver microsome. Briefly: Unbound intrinsic clearance in human liver microsomes after 5 hrs by LC-MS/MS analysis. In kind it is ADME. Put shortly: as §3
Data set [8] concerns Liver microsome. Briefly: Drug metabolism in rat liver microsomes assessed as cyclobutane ring oxidation after 1 hr by HPLC analysis. In kind it is ADME. Put shortly: as §4
Data set [9] is described as follows: […] plasma clearance in rat at 1 mg/kg, iv. The following applies: read-out: CL free (converted). It counts as ADME, organism-based. The method, boiled down: (§5)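 Rat pharmacokinetics: iv dose 1 mg/kg; po dose 1 or 2 mg/kg depending on compound. AUC taken over 0–8 h. Unbound parameters calculated using plasma free fraction.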
Data set [10] is described as follows: Oral bioavailability in rat at 1 mg/kg. It counts as ADME, organism-based. The following applies: in vivo. Put shortly: as §5
The subject of data set [11] is Rattus norvegicus. As to the kind of experiment: Unbound AUC(0 to 8 hrs) in rat at 1 mg/kg, po. In kind it is ADME, organism-based. Conditions: in vivo. Put shortly:
as §5

The nature of data set [12]: AUC(0 to 8 hrs) in rat at 1 mg/kg, po. It counts as ADME, organism-based. Details: time < 6 hr, dose 1 mg/kg, route oral. Conditions: in vivo. The method, boiled down:
as §5

The nature of data set [13]: Cmax in rat at 1 mg/kg, iv or 1 mg/kg, po. In kind it is ADME, organism-based. Conditions: in vivo. The method, boiled down: as §5
A short description of data set [14]: Total plasma clearance in rat at 1 mg/kg, iv. It counts as ADME, organism-based. Put shortly: as §5
Data set [15] is described as follows: Half life in rat at 1 mg/kg, iv. The following applies: in vivo. In kind it is ADME, organism-based. Put shortly: as §5
The nature of data set [16]: Volume of distribution at steady state in rat at 1 mg/kg, iv or 1 mg/kg, po. The following applies: in vivo, read-out: Vdss. It counts as ADME, organism-based. Put shortly: as §5
Data set [17] concerns the target T2, Transient receptor potential cation channel subfamily V member 3 (Homo sapiens). Briefly: Antagonist activity at human TRPV3 expressed in recombinant HEK293 cells assessed as free plasma level adjusted concentration for inhibition of 2-APB induced calcium flux by FLIPR analysis. In kind it is cell-based. The method, boiled down:
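FLIPR Kb from the 2-APB (60 µM final) Ca2+ flux assay in human TRPV3 HEK293 cells, converted to an unbound value using the measured free fraction in plasma.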

As to `O[C@H](c1ccccn1)C1(c2ccc(Cl)c(Cl)c2)CCC1`, the IC50 in data set [1] turned out to be 0.16 µM. The Kb in data set [2] stood at 0.08 µM. Moreover, the CL free in data set [3] came out at 2520 mL/min/kg; in data set [7], 683 mL/min/kg. The Drug metabolism entry in data set [4], in data set [6] and in [8] was “metabolite_detected” each time. Moreover, the fraction unbound in [5] was determined as 0.007.
For the molecule `C[C@]1(c2ccc(OC(F)(F)F)cc2)C[C@](O)(c2ccccn2)CO1` (single isomer, unassigned), the clearance in data set [9] was 293 mL/min/kg; in data set [14] it was 10 mL/min/kg. The molecule further came in with a bioavailability in data set [10] of 56%. In addition, the figures for the Kb in data set [2] and in [17] were 0.42 µM and 12 µM, respectively. For the same molecule, the fAUC in [11] came to 30 ng·h/mL. The CL free in [3] was 167 mL/min/kg; in data set [7] it was 120 mL/min/kg. Besides, the fraction unbound in [5] came out at 0.06. The molecule further registered an AUC(0-t) at 6 h in data set [12] of 930 ng·h/mL. In data set [13], the Cmax came to 130 ng/mL. Also, the half-life in data set [15] was 3.8 h. Besides, the Vd in [16] stood at 3.2 L/kg.
